In the library only some 5.7% were active in any assay of this set; here they are far more common.
CSC inhib = cancer stem cell inhibition; cancer stem cell-like cells viability, luminescence; inhibition, % at 7.5 µM; actives 1.1% (n = 300,000); in the data active means inhibition above about 75%; inconclusive means no clear call, values can overlap the other calls; tested in HMLE shEcad cells
Calb FLC = C. albicans growth modulation with fluconazole | C. albicans CaCi-2 (fluconazole-resistant clinical isolate) + fluconazole, Alamar Blue growth, 48 h | growth inhibition, % (concentration not given with the values) | actives 0.57% (n = 300,000);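 active means growth inhibition above about 58% in most replicates, limit read from the data, passing the limit was not always enough; inconclusive means exactly half the replicates above a set limit; inactive means most replicates below a set limit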;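 further: all wells also contain fluconazole at 8 µg/ml as a sub-toxic cotreatment; 0% = median of DMSO wells and 100% = median of geldanamycin control wells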
SKKanGAS inh = inhibitors of SKKanGAS S. pyogenes growth in kanamycin (SK-promoter or general growth effect); AID 1662; inhibition, % at 7.5 µM; BacTiter-Glo, 6 h; actives 1.3% (n = 300,000);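 active means mean replicate score, as percent of positive control median, at least 50; inconclusive means mean below 50 but one replicate at or above 50; inactive means mean and every replicate below 50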;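 further: strain carries kanamycin resistance gene driven by streptokinase promoter and grows in 40 µg/ml kanamycin; loss of luminescence reflects streptokinase promoter inhibition or plain growth inhibition; 0% = median of DMSO wells and 100% = positive control at its reference dose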
Mdm2-MdmX inh = human Mdm2/MdmX binding inhibition | SaOS-2 split-luciferase Mdm2/MdmX complementation, luminescence | AID 485346 | inhibition, % at 8 µM | actives 3% (n = 330,000) | O15151+Q00987;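 active means inhibition of at least 50% at 8 µM in the primary screen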
Beta apoptosis = beta cell apoptosis inhibition; protection from apoptosis, % (no concentration beside the values); INS-1E cytokine-induced death, ATP luminescence, 48 h; percent of positive-control rescue, neutral wells zero; actives 0.8% (n = 300,000);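 active means Every replicate reaches about 75%, or at least half do and their mean reaches it too, limit read from the data; inconclusive means At least half of replicates reach the limit but their mean does not; inactive means Under half of replicates reach the limit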;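 further: 0% = cytokine-treated negative control wells and 100% = positive control rescue; higher means more ATP so stronger rescue from cytokine killing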
T cruzi repl = blocks replication of Trypanosoma cruzi; T. cruzi beta-gal in NIH3T3, luminescence, 90 h; actives 1.4% (n = 300,000); AID 1885; inhibition, % (concentration not given with the values);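 active means mean inhibition across valid replicates above about 55%, limit read from the data; inconclusive means mean below that limit but half or more replicates reach it; inactive means mean below it, under half of replicates reach it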;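 further: signal also drops with host cell toxicity which is not excluded here; 0% = plate median of DMSO wells and 100% = zero luminescence signal; higher percent means less beta-gal luminescence so fewer parasites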
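Assay system: NIH/3T3 fibroblasts plus reporter T. cruzi. Amount: NIH/3T3 cells, 5,000 per well. Buffer or medium: DMEM, 2% fetal bovine serum. Doses: compound pinned at 50 nL/well, DMSO. Schedule: ≥90 h infection period, 3 h prior cell attachment. Signal: luminescent β-galactosidase signal after 60 min lysis. Read-out: parasite load inhibition, %.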
Active calls of the source: *; u = inconclusive; x = no result given.

SMILES | CSC inhib | Calb FLC | SKKanGAS inh | Mdm2-MdmX inh | Beta apoptosis | T cruzi repl
Fc1ccc(CNC(=S)NCc2cccc(Cl)c2)cc1 | 16 | -17 | 1 | 2 | -4 | 22
COc1ccc(-c2nc(CN3CCCCC3c3cccnc3)c(C)o2)c(F)c1 (configuration not stated) | 3 | 3 | 7 | 18 | 4 | 64*
O=C(NNc1ccccc1)C(=O)NNS(=O)(=O)c1ccc([N+](=O)[O-])cc1 | 92* | -20 | 4 | -2 | -1 | 61*
CCOc1ccc(NC(=O)CSc2nnc(Cc3ccccc3)c(=O)n2N)cc1 | x | -3 | 55* | 15 | -6 | 0
COc1ccccc1C1=NOC(C)(c2sc(-c3ccc(Cl)cc3)nc2C)C1 (configuration not stated) | 25 | -2 | 18 | -3 | 6 | -4
O=[N+]([O-])C(/C=C(\Cl)[N+](=O)[O-])=C(N1CCCCC1)N1CCCCC1 | 4 | -3 | -17 | 14 | 3 | 61*
O=C(C1=C[C@H](c2ccc(Br)cc2)C[C@H](OCCCCO)O1)N1CCN(Cc2ccccc2)CC1 | -6 | 0 | -7 | 15 | -1 | 56*
Nc1ccc(Cl)c(S(=O)(=O)Nc2ccc(Cl)cc2)c1 | -5 | 8 | 2 | -8 | 0 | 64*
c1cncc(-c2nc3cc4ccccc4cc3[nH]2)c1 | 9 | 74 | -5 | -178 | 6 | 0
CCOC(=O)c1ccc(NC(=O)c2nc[nH]c2C(=O)N[C@@H](CC(C)C)C(=O)OCc2ccccc2)cc1 | -6 | 7 | 63* | -9 | -9 | 33
O=C(CCCCCNc1nc(=S)[nH]c2ccccc12)NCc1ccccc1Cl | -1 | -6 | 2 | -4 | 20 | 29
O=[N+]([O-])c1cccc(/C=N/n2cnnc2)c1 | -1 | -4 | -8 | 28 | 82* | -3
Nc1c(Cl)ncnc1N/N=C/c1ccccn1 | 102* | x | x | x | 119* | x
S=C1NC[C@H](CC2CCCCC2)N1CCCCC1CCCCC1 | -27 | -5 | 76* | 22 | 3 | 1
CN1CCN(C(=O)c2cccc(-c3cc(O)c4ncccc4c3)c2)CC1 | -1 | x | x | 27 | 32 | x
CC(=O)Nc1ccc(-c2csc(N/N=C\c3ccncc3)n2)cc1 | -2 | 0 | 2 | 15 | 1 | x
CCOc1ccc(-n2cc(C(=O)Nc3cccc(Cl)c3)c3cc(OC)c(OC)cc3c2=O)cc1 | 0 | 40 | 13 | 38 | 10 | 64*
O=C(Oc1ccccc1)c1cccnc1Oc1ccccc1 | -12 | 0 | 0 | 26 | -5 | -7
Cc1ccc(-c2nn(C(C)(C)C)c3ncnc(NS(=O)(=O)c4ccc([N+](=O)[O-])cc4)c23)cc1 | -4 | u | -8 | 3 | 19 | 56*
CN1/C(=C\C(=S)NC(=O)c2ccc([N+](=O)[O-])cc2)C(C)(C)c2ccccc21 | -6 | u | 4 | -3 | 103* | 48
Clc1cccc(Cl)c1CSc1nnc(/C=C/c2ccccc2)o1 | 19 | -1 | 54* | 43 | 8 | 4
N#Cc1c(NC(=O)CSc2nnc(-c3ccncc3)n2CC2CCCO2)sc2c1CCCC2 (configuration not stated) | 0 | 8 | -2 | 22 | 4 | 3
COc1cc2c(cc1OC)C(c1cc3cccc(C)c3[nH]c1=O)N(C(=O)c1ccco1)CC2 (configuration not stated) | x | -4 | 12 | 7 | 2 | 58*
COc1ccccc1N1CCN(Cc2nc(N)nc(Nc3ccc(C)c(Cl)c3)n2)CC1 | 13 | 60 | 76* | 44 | 1 | 11
CCC(=O)Nc1cc(-c2cc3ccccc3oc2=O)ccc1OC | 3 | 1 | -1 | -14 | 5 | -2
SMILES | CSC inhib | Calb FLC | SKKanGAS inh | Mdm2-MdmX inh | Beta apoptosis | T cruzi repl
c1ccc(-c2c3ccccc3nc3[nH]c4ccccc4c23)cc1 | 79* | 11 | 96* | 29 | 3 | 13
CC(C)c1ccccc1NCC(=O)N1CCN(Cc2ccccc2)CC1 | -1 | -2 | -3 | 9 | -2 | 18
CCOc1ccc(-c2nnn(CC(=O)Nc3cc(OC)ccc3OC)n2)cc1OCC | -12 | -2 | -5 | 0 | -6 | 10
CNC(=S)N/N=C/c1ccc(-c2ccc(Cl)c([N+](=O)[O-])c2)o1 | -1 | 85* | -9 | 3 | 3 | 1
COc1ccc(C(=O)N/N=C/c2ccccc2C(=O)O)cc1OC | -7 | 17 | -5 | -6 | -1 | -8
CCOc1cc(C(=O)Nc2ccc3c(c2)OCO3)ccc1OC(F)F | 3 | -17 | 11 | 0 | 1 | -13
O=C(CSc1nnnn1-c1cccc2ccccc12)Nc1ccc(N2CCOCC2)c(Cl)c1 | -5 | -1 | 5 | 34 | 0 | 73*
CCn1c(=O)c(C(=O)NNS(=O)(=O)c2ccc(C)cc2)c(O)c2ccccc21 | 18 | -14 | 10 | 22 | -2 | -12
c1cnc(N2CCN(Cc3c[nH]c4ccccc34)CC2)nc1 | -22 | 16 | 0 | 4 | 106* | 50
Cc1ccc2c(C)nc(N/C(N)=N/S(=O)(=O)c3ccc([N+](=O)[O-])cc3)nc2c1 | 15 | -8 | 7 | 18 | 4 | 55*
COc1ccc2c(-c3ccccc3)cc(=O)[nH]c2c1 | 2 | 33 | -4 | 9 | 4 | -5
O=C(Oc1c(Cl)cc(Cl)c2cccnc12)N1CCOCC1 | -14 | 92* | 26 | -18 | -3 | -7
CSc1nc2ccc(Cl)cc2[nH]1 | 0 | -5 | -10 | -6 | 4 | -7
O=C(Nc1cccc(NC(=O)c2ccc([N+](=O)[O-])o2)c1)c1ccco1 | 87* | -6 | u | 20 | -3 | 21
CC(C)CCNC(=O)c1onc(CSc2ccccc2)c1C(=O)NCCC(C)C | 63 | 4 | 27 | 13 | -3 | 41
O=C(COc1ccccc1Br)Nc1ccc2c(c1)OCCCO2 | 1 | -4 | -10 | -87 | -2 | 3
Cc1cc(C)c(NC(=O)CCCCCNC2CCCCC2)c(C)c1 | 4 | 2 | -5 | 2 | -7 | 4
COc1cccc(O)c1CN1CCC(C(=O)Nc2ccc(Oc3cccnc3)cc2)CC1 | 6 | -15 | 1 | 12 | 2 | 10
O=C(c1cccs1)N1N=C(c2ccccc2)CC1c1ccccc1 (configuration not stated) | 25 | -12 | 57* | 12 | 19 | 26
O=C(Nc1nc(-c2ccccc2)cs1)c1ccccc1F | 7 | -4 | -11 | -44 | 8 | -5
O=C(N/N=C/c1ccc2c(c1)OCO2)c1ccc(COCC(F)(F)C(F)F)cc1 | 83* | 4 | 6 | 11 | 3 | 13
CC(C)C(=O)NC(=S)Nc1ccc(S(=O)(=O)N2CCN(C)CC2)cc1 | 4 | -2 | 0 | -27 | -3 | 5

Assay outcomes as filed in PubChem.
